From ChEMBL document CHEMBL1133797, “Synthesis and structure--activity analysis of novel dihydropyridine derivatives to overcome multidrug resistance” (Bioorg Med Chem Lett, 2001) come the findings set out here.

One experiment concerns KB 3-1. The experiment in a line: Resistance index determined as the ratio of IC50 of doxorubicin with compound (1 ug/mL) in KB VJ300 cells divided by the control tested in vitro. The format is functional, Homo sapiens.
For another experiment, the species on record is Rattus norvegicus. Kind of experiment: Calcium antagonistic activity determined by the inhibitory effect on high-potassium depolarization-induced contracture in isolated rat aorta. It counts as functional.
For experiment [1], the system named is Mus musculus. Kind of experiment: Survival days of vincristine (0.1 mg/kg, ip) treated mice after 100 mg/kg, ip dose divided by survival days of mice treated by vincristine (0.1 mg/kg, ip) alone. Particulars: route intraperitoneal. The format is functional. In short, it runs like this: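 Mice bearing P388 leukemia cells were given vincristine 0.1 mg/kg ip together with the test agent at 100 mg/kg ip. Survival days were recorded. Antitumor activity (%) is survival days with the combination divided by survival days of mice given vincristine 0.1 mg/kg ip alone.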

In experiment [2] the test system is Mus musculus. The experiment in a line: Survival days of vincristine (0.1 mg/kg, ip) treated mice after 30 mg/kg, ip dose divided by survival days of mice treated by vincristine (0.1 mg/kg, ip) alone. It counts as functional. The following applies: route intraperitoneal. In outline:
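In P388 leukemia-bearing mice, the test agent was dosed at 30 mg/kg ip with vincristine 0.1 mg/kg ip. Survival time was recorded. The value (%) is the ratio of survival days under the combination to survival days under vincristine 0.1 mg/kg ip alone.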

pIC50: −log10 of the molar value.

As a reminder, the pIC50 is the negative decadic logarithm of the IC50, by convention in mol/L.

Take `CCCCCC1C(C(=O)OCCCc2ccccc2)=C(C)N=C(C)/C1=C(/O)OCCCc1ccccc1` (stereo unspecified): in the experiment on KB 3-1, the Resistance index amounted to 22.7.

With `CCCCCC1C(C(=O)OCCc2ccc(N(C)C)cc2)=C(C)N=C(C)/C1=C(/O)OCCc1ccc(N(C)C)cc1` (stereo unspecified), the Resistance index with KB 3-1 worked out at 11.2.

Consider `CC1=NC(C)=C(C(=O)OCc2ccncc2)C(C2=C(C)SCCS2)/C1=C(\O)OCc1ccncc1` (stereo unspecified), for which, in the experiment listed under Rattus norvegicus, the pIC50 was 5.06.

Turning to `CCCCCC1C(C(=O)OCCCc2cccnc2)=C(C)N=C(C)/C1=C(/O)OCCCN1CCN(Cc2ccccc2)CC1` (stereo unspecified), the Resistance index with KB 3-1 was 1. In addition, the Activity in the experiment with Mus musculus [1] amounted to 150%. Also, the pIC50 in the experiment filed under Rattus norvegicus is 4.48.

As for `CCCCCC1C(C(=O)OCCN(C)Cc2ccccc2)=C(C)N=C(C)/C1=C(/O)OCCCc1cccnc1` (stereo unspecified), the Resistance index with KB 3-1 was found to be 1.4. Moreover, in the experiment with Mus musculus [1], the Activity is on record as 144%. The pIC50 in the experiment filed under Rattus norvegicus was 3.87.

Take `CCCCCC1C(C(=O)OCCCN2CCN(Cc3ccccc3)CC2)=C(C)N=C(C)/C1=C(/O)OCCCN1CCN(Cc2ccccc2)CC1` (stereo unspecified): in the experiment on KB 3-1, the Resistance index was determined as 1.1. For the same compound, the Activity with Mus musculus [1] was 127%. Also, the pIC50 in the experiment listed under Rattus norvegicus was 3.64.

`COC(=O)C1=C(C)NC(C)=C(C(=O)OCCN(C)Cc2ccccc2)C1c1cccc([N+](=O)[O-])c1` (stereo unspecified) [NICARDIPINE]: the negative-log IC50 (pIC50) in the experiment filed under Rattus norvegicus is 5.85.

On to `CCCCCC1C(C(=O)OCCc2ccc(N(C)C)cc2)=C(C)N=C(C)/C1=C(/O)OCCCc1cccnc1` (stereo unspecified), for which, in the experiment on KB 3-1, the Resistance index came out at 1.8. Besides, the Activity in the experiment with Mus musculus [1] was 125%. Besides, the pIC50 in the experiment listed under Rattus norvegicus is 4.35.

For the compound `CCCCCC1C(C(=O)OCCc2ccc(N(C)C)cc2)=C(C)N=C(C)/C1=C(/O)OCCCN1CCN(C(c2ccccc2)c2ccccc2)CC1` (stereo unspecified), the Resistance index in the experiment on KB 3-1 is recorded as 23.5.

Regarding `CCCCCC1C(C(=O)OCCN(C)Cc2ccccc2)=C(C)N=C(C)/C1=C(/O)OCCN(C)Cc1ccccc1` (stereo unspecified), in the experiment on KB 3-1, the Resistance index was found to be 3.9. Besides, the Activity in the experiment on Mus musculus [1] worked out at 128%. Moreover, in the experiment listed under Rattus norvegicus, the pIC50 is 3.94.

For the compound `CCCCCC1C(C(=O)OCCCc2ccncc2)=C(C)N=C(C)/C1=C(/O)OCCCN1CCN(C(c2ccccc2)c2ccccc2)CC1` (stereo unspecified), the Resistance index in the experiment with KB 3-1 is 1.

`CCCCCC1C(C(=O)O/C=C/Cc2cccnc2)=C(C)N=C(C)/C1=C(/O)O/C=C/Cc1cccnc1` (stereo unspecified): in the experiment on KB 3-1, the Resistance index was determined as 1.8. Also, in the experiment with Mus musculus [1], the Activity was found to be 89%.

Turning to `CCCCCC1C(C(=O)OCCCc2cccnc2)=C(C)N=C(C)/C1=C(/O)OCCCN1CCN(C(c2ccccc2)c2ccccc2)CC1` (stereo unspecified), the Resistance index with KB 3-1 is given as 1.1. This compound returned an Activity with Mus musculus [2] of 143%. Moreover, the pIC50 in the experiment filed under Rattus norvegicus was 3.76.

On to `CCCCCC1C(C(=O)OCCCc2cccnc2)=C(C)N=C(C)/C1=C(/O)OCCCc1cccnc1` (stereo unspecified), for which the Resistance index in the experiment with KB 3-1 was determined as 2. This compound also had an Activity in the experiment on Mus musculus [1] of 161%. The negative logarithm of the IC50 (pIC50) in the experiment filed under Rattus norvegicus is 4.34.

With `CCCCCC1C(C(=O)OCCCc2ccccn2)=C(C)N=C(C)/C1=C(/O)OCCCN1CCN(C(c2ccccc2)c2ccccc2)CC1` (stereo unspecified), the Resistance index in the experiment on KB 3-1 is listed as 1.7. In the experiment on Mus musculus [1], this compound registered an Activity of 120%.
